Assay results pooled from the literature.
Compare with care: the assays were run in different laboratories.
TEC: Tyrosine-protein kinase Tec (TEC, Homo sapiens, UniProt P42680)
TEC phosphorylated: Tyrosine-protein kinase Tec, phosphorylated (TEC, Homo sapiens, UniProt P42680)

CC/C(=N\NC(=O)NCc1cccc(O)c1)c1ccc(O)c(C)c1O  inhibition (TEC; enzyme activity; inhibitor; 0.1 µM): 0.2%
CCCOc1ccc(OC)c(F)c1C(=O)c1ccc(C(=O)N[C@@H]2CNC[C@H]2NC(=O)c2ccc3[nH]ncc3c2)cc1  remaining activity (TEC phosphorylated; enzyme activity; inhibitor; 10 µM): 50%
Cc1ccc(C(=O)NCc2ccsc2)cc1C#Cc1cn(C(C)C)c2ncnc(N)c12  activity vs control (TEC phosphorylated; enzyme activity; inhibitor; 1 µM): 107%
CN([C@@H]1CCc2c(CC(=O)O)c3ccccc3n2C1)S(=O)(=O)c1ccc(F)cc1  remaining binding (TEC; cell-free assay; competition with immobilised ligand; 1 µM): 100%
Cc1ccc(NC(=O)c2ccc(C)c(C(F)(F)F)c2)cc1C#Cc1nn(C2CCC(O)CC2)c2ncnc(N)c12 (centres unmarked)  remaining activity (TEC phosphorylated; enzyme activity; inhibitor; 10 µM): 24%
Cc1ccc(C(=O)Nc2ccc(CN3CCN(C)CC3)c(C(F)(F)F)c2)cc1C#Cc1cnc2cccnn12  remaining activity (TEC; enzyme activity; 23.5 nM): 84%
CC(C)(C)c1nc2c(s1)c1nc(N)ncc1c1ccc(NS(=O)(=O)c3c(F)cccc3F)c(F)c12  remaining activity (TEC; enzyme activity; inhibitor; radiometric; 1 µM): 87%
CCCS(=O)(=O)Nc1ccc(F)c(C(=O)c2c[nH]c3ncc(-c4ccc(Cl)cc4)cc23)c1F  inhibition (TEC; enzyme activity; inhibitor; 1 µM): < 10%
CN(c1ccnc(CNc2nc(Nc3ccc4c(c3)CC(=O)N4)ncc2C(F)(F)F)n1)S(C)(=O)=O  remaining binding (TEC; cell-free assay; competition with immobilised ligand; 1 µM): 100%
CNC(=O)c1cc(Oc2ccc(NC(=O)Nc3ccc(Cl)c(C(F)(F)F)c3)cc2)ccn1  remaining signal (TEC; cell-free assay; 0.5 µM): 101%
O=C(Nc1cnn(-c2csc(C(=O)NC3COC3)c2)c1)Nc1ccccc1Cl  remaining activity (TEC; enzyme activity; inhibitor; 5 µM): 97.2%
O=C(O)[C@@H]1[C@@H](Cn2nnc3ccccc3c2=O)CC[C@H]1C(=O)c1ccc(OCCC2CCOCC2)cc1  remaining binding (TEC; binding; competition with immobilised ligand; 1 µM): 95%
Cc1cc(NC(=O)c2cccc3cc(-c4cccc5[nH]nc(N)c45)ccc23)ccc1F  activity vs control (TEC phosphorylated; enzyme activity; inhibitor; 0.1 µM): 90%
CN(C)C(=O)Cn1cc(-c2nc(C3(c4ccc(-c5cnc(N)nc5)cc4)CC3)no2)cn1  remaining binding (TEC; binding; competition with immobilised ligand; 1 µM): 93%
N#CCCc1ccc2c(c1)-c1[nH]c3ccc([N+](=O)[O-])cc3c1CC(=O)N2  remaining signal (TEC; cell-free assay; 0.5 µM): 120%
O=C(Nc1cnn(-c2csc(C(=O)NC3COC3)c2)c1)Nc1c(F)cccc1Cl  remaining activity (TEC; enzyme activity; inhibitor; 5 µM): 97.7%
NS(=O)(=O)c1cc(NC(=O)C2(c3ccccc3Cl)CC2)ccc1Oc1cccc(Cl)c1  remaining binding (TEC; binding; competition with immobilised ligand; 1 µM): 81%
O=C(N[C@@H](C1CC1)C(F)(F)F)c1cc(-c2cnn3cc(-c4ccc(F)cc4)cnc23)cs1  inhibition (TEC; enzyme activity; inhibitor; radiometric; 40 nM): 0%
C[S+]([O-])c1ccc(-c2nc(-c3ccncc3)c(-c3ccc(F)cc3)[nH]2)cc1 (centres unmarked)  remaining signal (TEC; cell-free assay; 0.5 µM): 113%
CCCOc1ccc([C@@H]2[C@@H](C(=O)O)[C@H](c3ccc4c(c3)OCO4)CN2CC(=O)Nc2c(CC)cccc2CC)cc1  remaining binding (TEC; binding; competition with immobilised ligand; 1 µM): 96%
